Read-outs that look alike come from different tables or passages of the source. Where a SMILES comes first, the peptide text is derived from it. [ ]: non-standard residue; d: D form. The star is where a group is joined. dPhe(4-NHCONH2) = NC(=O)Nc1ccc(C[C@@H](N)C(=O)O)cc1; Dihydroorotyl(S) = O=C1C[C@@H](C(=O)*)NC(=O)N1; dPhe(4-Cl) = N[C@H](Cc1ccc(Cl)cc1)C(=O)O; Phe(4-NH2) = Nc1ccc(C[C@H](N)C(=O)O)cc1; d2Nal = N[C@H](Cc1ccc2ccccc2c1)C(=O)O; Lys(iPr) = CC(C)NCCCC[C@H](N)C(=O)O; d3Pal = N[C@H](Cc1cccnc1)C(=O)O
Tests used:
serum testosterone [1] = test: Serum testosterone suppression; assay type: in vivo, human (Japanese patients with prostate cancer); details: completers–FAS
[2] = test system: serum prostate-specific antigen (PSA); test: Serum PSA response and PSA failure, Phase II 3-month degarelix study; assay type: in vivo, human (Japanese patients with prostate cancer); details: FAS; for median percent change in serum PSA level from baseline to Day 364: range −99.9%
Method in brief: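 Randomised 1:1 by minimisation, patients got a subcutaneous 240 mg initial dose, then from Day 28 360 or 480 mg (60 mg/ml) every 84 days for four doses. In the full analysis set, percent change in serum PSA from baseline was calculated at Days 28 and 364. PSA failure (relapse) over Days 0–364 was given as a proportion with two-sided 95% CI, and cumulative incidence by Kaplan–Meier.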

Safety assessment = assay type: in vivo, human (Japanese patients with prostate cancer); details: for incidence of serious AEs / incidence of ADRs / overall incidence of AEs: SAF
Method in brief: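 The safety set covered all dosed patients, given a subcutaneous 240 mg initial dose, then 360 or 480 mg maintenance every 84 days for 12 months. Recorded were AEs, serious AEs and ADRs (including injection-site reactions), with AEs graded by NCI-CTCAE v4.0, plus biochemistry, hematology, urinalysis, vital signs and 12-lead ECG. Frequencies were tabulated by MedDRA System Organ Class and Preferred Term.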

[3] = Plasma pharmacokinetics of degarelix; assay type: in vivo, human (Japanese patients with prostate cancer); details: for GMR (95% CI) of Ctrough values between Days 28 and 364: human plasma, LC-MS/MS, geometric mean ratio, PKAS; for Cmax / Tmax: male, human, plasma, sc
Method in brief: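 Patients got a subcutaneous 240 mg (40 mg/ml) initial dose, then 360 or 480 mg (60 mg/ml) every 84 days from Day 28, for four doses. Plasma was sampled every 28 days and assayed by validated LC-MS/MS (LOQ 0.5 ng/ml). Ctrough was taken on Days 28, 112, 196, 280 and 364, and GMRs with 95% CIs were compared. In a subset, samples 3 and 7 days after Day 28 gave Cmax and Tmax. Analysis set: PKAS.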

serum testosterone [4] = details: Study CS18, 3-month regimen, cited from earlier work
serum testosterone [5] = details: Study CL-0003, 1-month regimen, cited from earlier work
serum PSA = details: Study CL-0003, 1-month regimen, cited from earlier work

With `CC(=O)N[C@H](Cc1ccc2ccccc2c1)C(=O)N[C@H](Cc1ccc(Cl)cc1)C(=O)N[C@H](Cc1cccnc1)C(=O)N[C@@H](CO)C(=O)N[C@@H](Cc1ccc(NC(=O)[C@@H]2CC(=O)NC(=O)N2)cc1)C(=O)N[C@H](Cc1ccc(NC(N)=O)cc1)C(=O)N[C@@H](CC(C)C)C(=O)N[C@@H](CCCCNC(C)C)C(=O)N1CCC[C@H]1C(=O)N[C@H](C)C(N)=O` [degarelix] (Ac-[d2Nal][dPhe(4-Cl)][d3Pal]S[Phe(4-NH2)](Dihydroorotyl(S))[dPhe(4-NHCONH2)]L[Lys(iPr)]P[dA]-NH2) as the compound, how does the “proportion of patients with a serum testosterone level ≤0.5 ng/ml from Days 28 to 364” value (serum testosterone [1]; 360 mg group, 95% CI 76.85–94.45%) read?
Its value is 87.50%.

What about the “proportion of patients with a serum testosterone level ≤0.5 ng/ml from Days 28 to 364” value (serum testosterone [1]; 480 mg group, 95% CI 89.92–99.65%) of the same compound?
Its value is 97.10%.

What about the “median percent change in serum PSA level from baseline to Day 28” value ([2]; 360 mg group (after 240 mg initial dose)) of the same compound?
The value was −70.4%.

What about the “proportion of patients with PSA failure (serum PSA relapse) from baseline to Day 364” value ([2]; 360 mg group) of the same compound?
The value was 2.7%.

What about the “median percent change in serum PSA level from baseline to Day 364” value ([2]; 360 mg group, −51.3%) of the same compound?
Its value is −95.05%.

And the “median percent change in serum PSA level from baseline to Day 28” value ([2]; 480 mg group (after 240 mg initial dose))?
Its value is −79.9%.

What about the “proportion of patients with PSA failure (serum PSA relapse) from baseline to Day 364” value ([2]; 480 mg group) of the same compound?
The value was 1.3%.

And the “median percent change in serum PSA level from baseline to Day 364” value ([2]; 480 mg group, −44.0%)?
Its value is −96.43%.

What about the “patients with AEs related to injection site reactions” value (Safety assessment; 360 mg group) of the same compound?
Its value is 50.0%.

What about the “incidence of serious AEs” value (Safety assessment; 360 mg group, 13/76) of the same compound?
The value was 17.1%.

What about the “incidence of ADRs” value (Safety assessment; 360 mg group, 68/76) of the same compound?
The value was 89.5%.

And the “overall incidence of AEs” value (Safety assessment; 360 mg group, 72/76)?
The value was 94.7%.

What about the “deaths (patients)” value (Safety assessment; 360 mg group, suicide after initial dose, before maintenance dose) of the same compound?
Its value is “One”.

And the “patients with AEs related to injection site reactions” value (Safety assessment; 480 mg group)?
Its value is 60.5%.

And the “patients with marked increase (≥480 ms) in QTcF on Day 364” value (Safety assessment; 480 mg group, 12-lead electrocardiogram)?
The value was “one”.

What about the “incidence of serious AEs” value (Safety assessment; 480 mg group, 7/76) of the same compound?
Its value is 9.2%.

And the “incidence of ADRs” value (Safety assessment; 480 mg group, 71/76)?
Its value is 93.4%.

What about the “overall incidence of AEs” value (Safety assessment; 480 mg group, 73/76) of the same compound?
The value was 96.1%.

What about the “patients who discontinued the treatment because of injection site reactions” value (Safety assessment; both groups) of the same compound?
Its value is “no patient”.

What about the “severity of injection site reactions” value (Safety assessment; both groups, NCI-CTCAE v4.0) of the same compound?
The value was “mild or moderate (Grade 1 or 2)”.

What about the “GMR (95% CI) of Ctrough values between Days 28 and 364” value ([3]; 360 mg group) of the same compound?
Its value is 1.258 (1.114–1.421).

And the “GMR (95% CI) of Ctrough values between Days 28 and 364” value ([3]; 480 mg group)?
The value was 1.752 (1.589–1.932).

And the “steady state of plasma concentration” value ([3]; both dose groups (360 and 480 mg every 84 days))?
The value was “did not achieve steady state by Day 364”.

What about the Cmax ([3]; 360 mg) of the same compound?
Its Cmax is 74.7 ± 30 ng/mL.

What about the Tmax ([3]; 360 mg) of the same compound?
The Tmax was 71.3 h.

What about the Cmax ([3]; 480 mg) of the same compound?
Its Cmax is 98.5 ± 31.7 ng/mL.

What about the Tmax ([3]; 480 mg) of the same compound?
The Tmax was 70.8 h.

And the “cumulative probability of serum testosterone ≤0.5 ng/ml” value (shortened to “cumulative probability”) (serum testosterone [4]; 360 mg group)?
Its value is 89.0%.

And the “cumulative probability” value (serum testosterone [4]; 480 mg group)?
The value was 93.3%.

What about the “cumulative probability” value (serum testosterone [5]; 80 mg maintenance-dose group) of the same compound?
Its value is 94.5%.

And the “cumulative probability” value (serum testosterone [5]; 160 mg maintenance-dose group)?
The value was 95.2%.

What about the “percent change in PSA at Day 28” value (serum PSA; 80 mg maintenance-dose group) of the same compound?
Its value is “–80.14%”.

What about the “percent change in PSA at Day 28” value (serum PSA; 160 mg maintenance-dose group) of the same compound?
The value was “–79.52%”.
